# Source: PubChem
# Wee1 degr inh = blocks degradation of human Wee1 kinase | P30291 | reporter increase, % at 5 µM | HeLa Luc-Wee1K328M stability, luciferase luminescence; 100% = proteasome inhibitor MG132 effect | 220,000 tested, 1.2% active | AID 1321;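 active = activation above the mean of all tested compounds plus 3 SD, set per screening run, cut at about 8.8% in these data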;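 also: cells exposed to compound for 20 h before luminescence read; 0% = DMSO alone and 100% = MG132 at 30 µM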
# TRAIL sens C8 = sensitizes caspase-8 expressing cells to TRAIL. NB7+C8 cells + TRAIL, ATPlite viability luminescence. inhibition (viability loss, TRAIL sensitization), % at 10 µM. 360,000 tested, 1% active;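 active = compounds causing at least 50% loss of cell viability in the single-dose screen, relative to plate controls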
# PPC-1+TRAIL kill = PPC-1 cancer cell killing with TRAIL present. cell killing (% activity), % at 4 µM or 5 µM. PPC-1 cells + TRAIL, ATPLite viability luminescence. 220,000 tested, 0.41% active;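 active = cell killing above 50% in the first pass at 4 µM, then a duplicate retest at 5 µM averaging 50% or more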;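 also: plate controls were cells with TRAIL plus DMSO for no effect and medium-only wells lacking cells for full effect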
# FLuc act counter = affects firefly luciferase, flagging false hits in luciferase stimulation screens; P08659; ATPlite luciferase biochemical, luminescence, 10 min; 0 = ATP-free wells, 1 = DMSO control; activation factor at 10 µM; 200,000 tested, under 10 active;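 active = luciferase activation factor, scaled between plate controls, of at least 2 with compound at 10 µM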
# Target sequence (P08659 whole entry, looked up): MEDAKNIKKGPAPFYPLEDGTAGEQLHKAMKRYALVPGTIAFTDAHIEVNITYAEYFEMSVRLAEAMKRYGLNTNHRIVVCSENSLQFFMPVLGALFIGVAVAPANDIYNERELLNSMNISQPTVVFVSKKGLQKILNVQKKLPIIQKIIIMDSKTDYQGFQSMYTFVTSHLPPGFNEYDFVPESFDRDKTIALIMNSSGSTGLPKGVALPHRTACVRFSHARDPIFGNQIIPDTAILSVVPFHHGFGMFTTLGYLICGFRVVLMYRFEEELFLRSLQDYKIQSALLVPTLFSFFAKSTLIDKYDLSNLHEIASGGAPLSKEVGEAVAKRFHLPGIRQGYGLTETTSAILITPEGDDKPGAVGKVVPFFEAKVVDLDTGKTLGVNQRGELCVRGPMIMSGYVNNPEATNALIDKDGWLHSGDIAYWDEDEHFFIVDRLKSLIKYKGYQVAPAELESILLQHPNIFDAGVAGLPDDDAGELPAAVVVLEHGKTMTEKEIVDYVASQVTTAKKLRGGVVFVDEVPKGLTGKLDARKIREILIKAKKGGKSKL
#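 Assay system: Luciferase/luciferin detection reagent, cell-free biochemical luciferase assay / Read-out: luciferase activation / Benchmarks: No-ATP low control, compound-free enzyme-plus-ATP high control / Medium: PBS buffer for ATP / Detection: luminescence measurement of luciferase light output / Schedule: 10 min at ambient temperature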
# FLuc inhib CS = counter-screen for luciferase assay inhibitors: firefly luciferase inhibition; P08659; ATPLite firefly luciferase biochemical luminescence, 10 min; inhibition, % at 10 µM; 200,000 tested, 1.5% active;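 active = inhibition above about 50% when tested at 10 µM, limit read from the data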
# PKD1 kinase inh = PKD1 (human) kinase inhibition; Q15139; PKD1 kinase fluorescence polarization assay; inhibition, % (test concentration not listed); 200,000 tested, 0.056% active; AID 797; in the data active = inhibition above about 50%
# An asterisk follows results filed as active; / = no result given. Sampled rows, rich in hits. Any-hit rate of the full collection: about 2.2%.
SMILES,Wee1 degr inh,TRAIL sens C8,PPC-1+TRAIL kill,FLuc act counter,FLuc inhib CS,PKD1 kinase inh
Nc1nc(=S)c2ncn(C3OC(CO)C(O)C3O)c2[nH]1 (configuration not stated),-1,56*,-22,/,/,/
CN(C)CC(C)(C)CNC(C(=O)Nc1ccc(Cl)cc1C(F)(F)F)c1ccccc1 (configuration not stated),-2,10,21,1,-4,-4
COc1ccc(C(=O)Nc2ccc3ccccc3n2)c(OC)c1OC,/,83*,/,/,/,/
COc1ccc(/C=N/Nc2nc3ccccc3[nH]2)cc1OC,1,7,-16,0.6,36,-2
CN(C)c1ccc(NC(=O)/C=C/c2ccccc2Cl)cc1,6,29,25,0.4,64*,4
Cc1cc(C)c(OCCCCCn2ccnc2)c(C)c1,/,3,/,/,/,/
COc1ccc(CS(=O)(=O)/C(Cl)=C(/Cl)C(=O)Nc2ccc(OC)nc2)cc1,2,90*,16,1,-4,4
COc1ccc(C(=O)c2nccc3ccccc23)cc1,10*,-30,-16,1,-4,-1
COC1=CC(=O)c2ccccc2C1=O,/,88*,/,/,/,/
Cc1cc(C(=O)NCC(C)C)c2ccccc2n1,-1,30,43,0.4,60*,-3
COc1cc(/C=C/c2nc3ccccc3c(=O)[nH]2)ccc1OC(F)F,/,56*,/,/,/,/
CCOc1ccc(NS(=O)(=O)c2ccc3[nH]cc(C(=O)N(CC)CC)c(=O)c3c2)cc1,17*,5,/,1.1,-11,12
COc1ccc(C2=NN(C3=NN=C(N)Cc4ncnn43)C(O)(C(F)(F)F)C2)cc1 (configuration not stated),-1,7,18,1,3,-11
CC(=O)Nc1ccc(S(=O)(=O)Nc2ccc(S(=O)(=O)N3CCCC3)cc2)cc1,9.2*,12,-14,1,-4,-8
O=[N+]([O-])c1c(Nc2ccccc2O)ccc2nonc12,4,-3,/,1.1,-6,1
CCC(C(=O)O/N=C(\N)c1ccc(C)cc1)c1ccccc1 (configuration not stated),-1,72*,4,1.1,-7,-2
CSc1ncc(Cl)c(C(=O)Nc2ccc(C)c(C)c2)n1,/,-6,/,/,/,/
COC(=O)[C@]12CCCCC=C1N(Cc1ccccc1)C(=O)[C@H](CC(=O)NCCC(C)C)C2,/,-8,/,/,/,/
Cc1ccc(NC(=O)c2ccc(OCC3CCCO3)cc2)cc1 (configuration not stated),1,34,13,0.5,53*,-12
COn1c(SCc2ccc(C)cc2C)nc2ccccc2c1=O,-2,58*,-13,1.1,-10,-2
Cc1ccc(Nc2nc(COC(=O)C3CC3)cs2)cc1,1,12,12,0.5,53*,-2
CCC(C)[C@H](NC(=O)[C@@H]1CSC2c3ccccc3C(=O)N21)C(=O)N1CCCCC1 (some centres not stated),/,-1,/,/,/,/
CCOc1ccc(NC(=O)CN2CCN(CC(=O)Nc3cccc(F)c3)CC2)cc1,-1,-5,15,1,-1,-5
CC1Sc2ccccc2N(Cc2ccc(OC(F)(F)F)cc2)C1=O (configuration not stated),/,20,/,/,/,/
O=C(Nc1ccccn1)c1cc2cc([N+](=O)[O-])ccc2s1,9.4*,40,25,0.7,33,7
SMILES,Wee1 degr inh,TRAIL sens C8,PPC-1+TRAIL kill,FLuc act counter,FLuc inhib CS,PKD1 kinase inh
Cc1ccc(S(=O)(=O)n2ccc3c(OCCOCCNCc4ccc(F)cc4)cccc32)cc1,/,53*,/,/,/,/
Cc1ccnc2nc(C(=O)Nc3ccc4c(c3)OCO4)nn12,2,26,32,0.5,51*,-10
ClC1(Cl)CC1CSc1nnc(-c2ccncc2)o1 (configuration not stated),/,4,/,/,/,/
CN(CC(=O)OCC(N)=O)S(=O)(=O)c1ccc(Cl)cc1,3,-5,24,1.1,-5,6
CCN1CCN(Cc2ccc(NC(=O)c3ccc(C)c(NC(=O)c4cncc(-c5cccs5)c4)c3)cc2C(F)(F)F)CC1,/,70*,/,/,/,/
O=C(CSc1ccc2nnc(-c3cccnc3)n2n1)Nc1ccccc1F,/,-15,/,/,/,/
CC(C)OP(=O)(OC(C)C)C(NC(=O)c1ccccc1Br)C(N)=O (configuration not stated),-1,10,-4,/,/,/
CN(C)/C=C(/C(=O)c1ccc(Cl)cc1Cl)S(=O)(=O)c1ccccc1,9.6*,-8,10,1,-4,4
C=CCOn1c(C)c(C(C)=O)c2c3no[n+]([O-])c3ccc21,-2,60*,12,1.1,-8,-7
COc1cc(CC(=O)Nc2ccccc2N2CCCCC2)cc(OC)c1OC,9.4*,-7,-21,1.1,-7,6
O=[N+]([O-])c1ccc(N2CCN(C(=S)Nc3ccc(F)cc3F)CC2)cc1,9.2*,-7,10,1,-1,-6
Cn1c(C(=O)NCc2ccc3c(c2)OCO3)cc2sccc21,-4,2,-2,1,0,-11
CCCc1c(C)[nH]c2ccc(NC(C)=O)cc2c1=O,8.9*,-15,34,0.9,6,-9
CCN(Cc1ccncc1)C(=O)c1ccc2c(c1)S(=O)(=O)c1ccccc1C2=O,-2,-1,-13,1,-4,-5
O=C(N/C(=C\c1cccc([N+](=O)[O-])c1)C(=O)N1CCOCC1)c1ccco1,/,5,/,/,/,/
CC(C)[C@H](NC(=O)c1ccc([N+](=O)[O-])cc1Cl)C(=O)N1CCN(C/C=C/c2ccccc2)CC1,/,18,/,/,/,/
CCn1ccnc1[C@@H]1C[C@H]2CN(Cc3cccc(Cl)c3)C(=O)[C@]23CCCN13,2,-10,6,1,-3,2
CCc1ccc(NC(=O)c2nc(S(=O)(=O)Cc3ccccc3)ncc2Cl)cc1,/,96*,/,/,/,/
CCOc1ccc(/C=N/NC(=O)C(O)c2ccccc2)c(O)c1 (configuration not stated),/,26,/,/,/,/
CCN(CC)CCC(=O)N1C/C(=C/c2ccccc2)C(=O)/C(=C\c2ccccc2)C1,/,93*,/,/,/,/
O=C1c2ccccc2-c2nc3ccccc3cc21,/,48,/,/,/,/
CCOC(=O)c1cc[nH]c1C,-2,3,-9,1.1,-7,-8
Cc1ccc(/C=N/Nc2cn[nH]c(=O)n2)o1,8,-11,6,1.1,-6,5
CCC1=NN(C(=O)c2cccc(Br)c2)C(O)(c2ccc(Br)cc2)C1 (configuration not stated),4,49*,-9,0.9,5,-5
NS(=O)(=O)c1ccc2nc(NC(=O)c3ccncc3)sc2c1,0,24,25,0.4,64*,-11
COc1ccc(C)cc1NC(=O)CCCN1C(=O)C(c2ccccc2)Oc2cccnc21 (configuration not stated),/,-16,/,/,/,/
O=C(Cc1nc2ccccc2[nH]1)c1cccc([N+](=O)[O-])c1,-1,34,12,/,/,/
S=C(Nc1ccc(Cl)cc1)Nc1cccc2cnccc12,-1,10,16,1.1,-9,0
CCn1c(COc2ccccc2)nc2ccccc21,-3,15,30,0.9,9,10
